# Measured values: ChEMBL document CHEMBL1137854, “Substituted piperazines as novel dipeptidyl peptidase IV inhibitors” (Bioorg Med Chem Lett, 2004)
# Experiments:
# Dipeptidyl peptidase 2 = Dipeptidyl peptidase 2 (Homo sapiens, UniProt Q9UHL4); test: Inhibitory concentration against quiescent cell proline peptidase
# Dipeptidyl peptidase 4 = Dipeptidyl peptidase 4 (Homo sapiens, UniProt P27487); test: Inhibitory concentration against Dipeptidylpeptidase IV
# [1] = Clearance in rat; format: ADME, organism-based; settings: in vivo
# In short: (§1)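 Male Sprague-Dawley rats given compound intravenously at 1 mg/kg and orally at 2 mg/kg; plasma drug concentrations measured by LC/MS/MS.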
# [2] = Bioavailability in rat; format: ADME, organism-based; settings: in vivo; in short: as §1
# Sequence of Dipeptidyl peptidase 4 (P27487 whole entry): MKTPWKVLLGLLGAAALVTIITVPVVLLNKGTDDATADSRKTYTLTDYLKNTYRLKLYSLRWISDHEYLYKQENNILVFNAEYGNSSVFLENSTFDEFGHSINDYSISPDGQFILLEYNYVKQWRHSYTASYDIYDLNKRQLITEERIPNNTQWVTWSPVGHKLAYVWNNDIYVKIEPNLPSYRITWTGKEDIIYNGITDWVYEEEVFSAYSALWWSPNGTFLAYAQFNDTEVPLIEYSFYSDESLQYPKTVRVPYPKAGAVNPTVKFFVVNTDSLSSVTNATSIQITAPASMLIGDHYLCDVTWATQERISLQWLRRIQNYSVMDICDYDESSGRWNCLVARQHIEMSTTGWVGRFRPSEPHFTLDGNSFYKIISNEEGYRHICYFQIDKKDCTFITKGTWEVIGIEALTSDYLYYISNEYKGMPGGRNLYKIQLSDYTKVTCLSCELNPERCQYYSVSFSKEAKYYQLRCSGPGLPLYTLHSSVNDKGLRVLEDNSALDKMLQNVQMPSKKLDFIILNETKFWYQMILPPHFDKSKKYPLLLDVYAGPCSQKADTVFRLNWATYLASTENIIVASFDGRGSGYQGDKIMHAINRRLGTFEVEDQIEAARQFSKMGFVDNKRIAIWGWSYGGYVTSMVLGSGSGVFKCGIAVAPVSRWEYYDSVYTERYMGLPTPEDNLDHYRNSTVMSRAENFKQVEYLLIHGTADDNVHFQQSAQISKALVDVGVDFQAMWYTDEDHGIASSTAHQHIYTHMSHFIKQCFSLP
IC50 (Dipeptidyl peptidase 2) [nM],IC50 (Dipeptidyl peptidase 4) [nM],clearance [1] [mL/min/kg],bioavailability [2] [%],SMILES
,,130,< 1,CS(=O)(=O)Nc1cccc(NC(=O)CN2CCN(C(=O)C[C@H](N)Cc3ccccc3F)[C@H](Cc3ccccc3)C2)c1
7700,,,,CS(=O)(=O)Nc1cccc(NC(=O)CN2CCN(C(=O)C[C@H](N)Cc3ccccc3)C(Cc3ccccc3)C2)c1 (some centres undefined)
15000,36000,,,CS(=O)(=O)Nc1cccc(NC(=O)CN2CCN(C(=O)C[C@@H](N)Cc3ccc(F)c(F)c3)C(Cc3ccccc3)C2)c1 (some centres undefined)
> 100000,166,,,N[C@@H](CC(=O)N1CCNC[C@H]1Cc1ccc(F)cc1)Cc1ccccc1F
66000,114,,,NC(=O)CN1CCN(C(=O)C[C@H](N)Cc2ccccc2F)[C@H](Cc2ccccc2)C1
> 100000,143,,,N[C@@H](CC(=O)N1CCNC[C@H]1Cc1cscn1)Cc1ccccc1F
> 100000,108,,,N[C@@H](CC(=O)N1CCOC[C@H]1Cc1ccccc1)Cc1ccccc1F
280,1100,,,CS(=O)(=O)Nc1cccc(NC(=O)CN2CCN(C(=O)C[C@H](N)Cc3ccc(F)c(F)c3)[C@@H](Cc3ccccc3)C2)c1
50000,922,,,CC(C)[C@@H]1CNCCN1C(=O)C[C@H](N)Cc1ccccc1F
19000,,,,CS(=O)(=O)Nc1cccc(NC(=O)CN2CCN(C(=O)C[C@@H](N)Cc3ccccc3)C(Cc3ccccc3)C2)c1 (some centres undefined)

# Further lines, the compound ahead of its results:
SMILES,IC50 (Dipeptidyl peptidase 2) [nM],IC50 (Dipeptidyl peptidase 4) [nM],clearance [1] [mL/min/kg],bioavailability [2] [%]
N[C@@H](CC(=O)N1CCNC[C@H]1Cc1ccccc1)Cc1ccccc1F,> 100000,139,,
N[C@@H](CC(=O)N1CCNC[C@H]1c1ccc(F)cc1)Cc1ccccc1F,23000,610,,
CN1CCN(C(=O)C[C@H](N)Cc2ccccc2F)[C@H](Cc2ccccc2)C1,> 100000,225,,
N[C@@H](CC(=O)N1CCN(Cc2ccccc2)C[C@H]1Cc1ccccc1)Cc1ccccc1F,15000,405,,
N[C@@H](CC(=O)N1CCNCC1)Cc1ccccc1F,> 100000,3700,,
N[C@@H](CC(=O)N1CCNC[C@H]1Cc1cccnc1)Cc1ccccc1F,> 100000,155,,
N[C@@H](CC(=O)N1CCCC[C@H]1Cc1ccccc1)Cc1ccccc1F,> 100000,1040,,
CS(=O)(=O)Nc1cccc(NC(=O)CN2CCN(C(=O)C[C@H](N)Cc3ccc(F)c(F)c3)C(Cc3ccccc3)C2)c1 (some centres undefined),450,44,,
C[C@@H]1CNCCN1C(=O)C[C@H](N)Cc1ccccc1F,> 100000,1600,,
CS(=O)(=O)Nc1cccc(NC(=O)CN2CCN(C(=O)C[C@H](N)Cc3ccc(F)c(F)c3)[C@H](Cc3ccccc3)C2)c1,640,30,,
N[C@@H](CC(=O)N1CCNC[C@H]1Cc1ccccc1)Cc1cc(F)ccc1F,65000,,,
